Consider 16 compounds from PubChem BioAssay AID652011 (Sanford-Burnham Center for Chemical Genomics, 2013).

Activity calls are given as the source filed them.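 Rule for the calls: active = IC50 of 10 µM or lower on HIF-2a in both cell lines, but not on HIF-1a; inactive = the rest, including compounds also potent on HIF-1a.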

Common to all, as to experiment: HIF reporter inhibition across pancreatic and renal lines – cell-based, luminescence, MIAPaCa-2, 786-0, panel, SAR follow-up (AID 652011)
Test [1] has as its target Endothelial PAS domain-containing protein 1 (Homo sapiens) (UniProt Q99814). To be noted: MIAPaCa-2/PANC HIF reporter, luciferase luminescence, desferoxamine, overnight; HIF2a PANC cells; mean of runs. Put shortly: (§1)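 Probe or stimulus: desferoxamine stimulus; times: overnight seeding and compound exposure, 37 °C, 5% CO2, 10-min detection; signal: One-Glo luciferase luminescence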

For test [2], the target named is Hypoxia-inducible factor 1-alpha (Homo sapiens) (UniProt Q16665). Particulars: MIAPaCa-2/PANC HIF reporter, luciferase luminescence, desferoxamine, overnight; HIF1a; mean of runs. The gist of the method:
as §1

Test [3] deals with HIF2a PANC. Particulars: MIAPaCa-2/PANC HIF reporter, luciferase luminescence, desferoxamine, overnight. Put shortly:
as §1

Test [4] deals with HIF1a. Particulars: MIAPaCa-2/PANC HIF reporter, luciferase luminescence, desferoxamine, overnight. The gist of the method:
as §1

Setting [5] is: run 1, individual run IC50, panel line.
[6] abbreviates: run 2, individual run IC50, panel line.

Sequence of Hypoxia-inducible factor 1-alpha (Homo sapiens) (Q16665 whole entry, looked up): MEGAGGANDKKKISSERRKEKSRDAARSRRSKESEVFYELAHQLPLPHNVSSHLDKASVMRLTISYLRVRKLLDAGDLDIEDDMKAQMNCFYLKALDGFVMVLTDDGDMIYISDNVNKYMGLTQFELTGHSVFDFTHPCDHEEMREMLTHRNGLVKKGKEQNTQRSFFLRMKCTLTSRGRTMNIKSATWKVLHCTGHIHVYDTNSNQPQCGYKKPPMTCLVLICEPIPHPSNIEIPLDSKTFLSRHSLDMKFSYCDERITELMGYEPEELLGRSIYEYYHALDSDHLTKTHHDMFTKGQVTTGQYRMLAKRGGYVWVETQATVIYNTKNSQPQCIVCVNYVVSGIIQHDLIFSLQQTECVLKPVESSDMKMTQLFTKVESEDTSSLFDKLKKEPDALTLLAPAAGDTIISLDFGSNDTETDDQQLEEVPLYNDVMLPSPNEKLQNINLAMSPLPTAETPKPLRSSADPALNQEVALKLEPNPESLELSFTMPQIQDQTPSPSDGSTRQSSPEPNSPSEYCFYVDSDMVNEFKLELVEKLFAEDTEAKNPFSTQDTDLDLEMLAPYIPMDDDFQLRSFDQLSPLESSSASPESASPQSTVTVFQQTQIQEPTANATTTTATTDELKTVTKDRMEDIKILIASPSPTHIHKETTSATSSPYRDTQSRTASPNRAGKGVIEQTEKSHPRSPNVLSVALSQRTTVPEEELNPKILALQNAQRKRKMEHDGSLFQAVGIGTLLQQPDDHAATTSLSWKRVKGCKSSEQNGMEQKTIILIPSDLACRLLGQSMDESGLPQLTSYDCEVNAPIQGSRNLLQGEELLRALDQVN
Sequence of Endothelial PAS domain-containing protein 1 (Homo sapiens) (Q99814 whole entry, looked up, the tested form may be a part): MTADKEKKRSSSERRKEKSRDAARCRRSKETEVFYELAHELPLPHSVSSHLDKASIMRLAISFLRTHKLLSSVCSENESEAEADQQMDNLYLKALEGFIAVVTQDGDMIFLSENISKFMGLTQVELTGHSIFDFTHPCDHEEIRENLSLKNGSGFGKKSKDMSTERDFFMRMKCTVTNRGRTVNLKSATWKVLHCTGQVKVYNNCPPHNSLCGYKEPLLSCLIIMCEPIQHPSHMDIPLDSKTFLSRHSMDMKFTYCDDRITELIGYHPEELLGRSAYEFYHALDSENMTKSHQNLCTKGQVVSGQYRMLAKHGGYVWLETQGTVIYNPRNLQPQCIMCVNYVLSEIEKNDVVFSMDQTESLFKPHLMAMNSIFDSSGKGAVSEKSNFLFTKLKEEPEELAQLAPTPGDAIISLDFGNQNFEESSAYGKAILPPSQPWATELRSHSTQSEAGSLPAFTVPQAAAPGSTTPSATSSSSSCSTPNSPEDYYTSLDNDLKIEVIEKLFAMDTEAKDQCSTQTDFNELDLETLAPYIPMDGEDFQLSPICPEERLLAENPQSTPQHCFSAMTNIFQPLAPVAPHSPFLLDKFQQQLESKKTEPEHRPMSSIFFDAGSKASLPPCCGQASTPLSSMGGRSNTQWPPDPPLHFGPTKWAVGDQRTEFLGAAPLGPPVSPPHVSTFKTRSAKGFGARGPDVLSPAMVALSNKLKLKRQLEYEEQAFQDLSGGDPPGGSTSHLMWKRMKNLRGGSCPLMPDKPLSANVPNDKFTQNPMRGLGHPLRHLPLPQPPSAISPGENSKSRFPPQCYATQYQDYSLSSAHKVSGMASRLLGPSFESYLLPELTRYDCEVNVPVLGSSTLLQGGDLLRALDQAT

In general, IC50 refers to the midpoint of a concentration-inhibition curve. Take `CC(C)(C)c1ccc(-c2noc(CCC(=O)Nc3cccnc3)n2)cc1`: the IC50 is less than 190 nM in test [1]; 33400 nM in test [2]; less than 190 nM in test [3] (setting [5]); less than 190 nM in test [3] (setting [6]); 38100 nM in test [4] (setting [5]); 28600 nM in test [4] (setting [6]).

As to `CC(C)(C)c1ccc(-c2noc(CCC(=O)NC3CCCCC3)n2)cc1`, the IC50 was less than 190 nM in test [1]; 38000 nM in test [2]; less than 190 nM in test [3] (setting [5]); less than 190 nM in test [3] (setting [6]); greater than 99000 nM in test [4] (setting [5]); 38000 nM in test [4] (setting [6]).

With `CC(C)(C)c1ccc(-c2noc(CCC(=O)O)n2)cc1`, the IC50 in test [1], in test [2], in test [3] (setting [5]), in test [3] (setting [6]), in test [4] (setting [5]) and in test [4] (setting [6]) was less than 190 nM each time.

For the compound `CC(C)(C)c1ccc(-c2noc(CCC(=O)Nc3cccc([N+](=O)[O-])c3)n2)cc1`, the IC50 in test [1] was less than 190 nM; in test [2], 8290 nM; in test [3] (setting [5]) it was less than 190 nM; in test [3] (setting [6]), less than 190 nM; in test [4] (setting [5]), 9870 nM; in test [4] (setting [6]) it was 6700 nM.

Regarding `CCOc1ccccc1NC(=O)CCc1nc(-c2ccc(C(C)(C)C)cc2)no1`, the IC50 in test [1] was less than 190 nM; in test [2] it was 973 nM; in test [3] (setting [5]), less than 190 nM; in test [3] (setting [6]), less than 190 nM; in test [4] (setting [5]) it was greater than 99000 nM; in test [4] (setting [6]), 973 nM.

Take `COc1cccc(NC(=O)CCc2nc(-c3ccc(C(C)(C)C)cc3)no2)c1`: the IC50 is less than 190 nM in test [1]; 229 nM in test [2]; less than 190 nM in test [3] (setting [5]); less than 190 nM in test [3] (setting [6]); less than 190 nM in test [4] (setting [5]); 229 nM in test [4] (setting [6]).

For `CC(C)(C)c1ccc(-c2noc(CCC(=O)NC3CCCC3)n2)cc1`, the IC50 in test [1] was less than 190 nM; in test [2], 49600 nM; in test [3] (setting [5]), less than 190 nM; in test [3] (setting [6]) it was less than 190 nM; in test [4] (setting [5]) it was greater than 99000 nM; in test [4] (setting [6]) it was less than 190 nM.

Consider `CCNC(=O)CCc1nc(-c2c(Cl)cccc2Cl)no1`, for which the IC50 in test [1] is > 99000 nM (inactive); in test [3] (setting [5]) it was greater than 99000 nM; in test [3] (setting [6]), greater than 99000 nM; in test [4] (setting [5]), greater than 99000 nM; in test [4] (setting [6]) it was greater than 99000 nM.

On to `COC(=O)CCc1nc(-c2ccc(C(C)(C)C)cc2)no1`, for which the IC50 is less than 190 nM in test [1]; less than 190 nM in test [2]; less than 190 nM in test [3] (setting [5]); less than 190 nM in test [3] (setting [6]); less than 1000 nM in test [4] (setting [5]); less than 190 nM in test [4] (setting [6]).

For the compound `CCNC(=O)CCc1nc(-c2cccc(OC)c2)no1`, the IC50 in test [1] is > 99000 nM (inactive); in test [3] (setting [5]) it was greater than 99000 nM; in test [3] (setting [6]), greater than 99000 nM; in test [4] (setting [5]), greater than 99000 nM; in test [4] (setting [6]), greater than 99000 nM.

For the compound `CCOc1ccc(-c2noc(CCC(=O)O)n2)cc1`, the IC50 was 5860 nM in test [1]; 1340 nM in test [2]; 4440 nM in test [3] (setting [5]); 7280 nM in test [3] (setting [6]); 1170 nM in test [4] (setting [5]); 1510 nM in test [4] (setting [6]).

On to `CC(C)(C)c1ccc(-c2noc(CCC(=O)NC3CCC3)n2)cc1`, for which the IC50 in test [1] is less than 190 nM; in test [3] (setting [5]), less than 10000 nM; in test [3] (setting [6]) it was less than 190 nM; in test [4] (setting [5]), greater than 99000 nM; in test [4] (setting [6]) it was greater than 99000 nM.

Turning to `CC(C)(C)c1ccc(-c2noc(CCC(=O)NCC3CCCO3)n2)cc1` (stereo not given), the IC50 in test [1] is less than 190 nM; in test [3] (setting [5]), less than 190 nM; in test [3] (setting [6]) it was less than 190 nM; in test [4] (setting [5]), greater than 99000 nM; in test [4] (setting [6]), greater than 99000 nM.

In the case of `CCCCc1ccc(-c2noc(CCC(=O)NC(C)(C)C)n2)cc1`, the IC50 was less than 190 nM in test [1]; less than 190 nM in test [3] (setting [5]); less than 190 nM in test [3] (setting [6]); greater than 99000 nM in test [4] (setting [5]); greater than 99000 nM in test [4] (setting [6]).

As to `CC(C)(C)c1ccc(-c2noc(CCC(=O)Nc3ccccc3)n2)cc1`, the IC50 in test [1] was less than 190 nM; in test [3] (setting [5]) it was less than 190 nM; in test [3] (setting [6]), less than 190 nM; in test [4] (setting [5]), greater than 99000 nM; in test [4] (setting [6]), greater than 99000 nM.

Consider `COc1ccccc1NC(=O)CCc1nc(-c2ccc(C(C)(C)C)cc2)no1`, for which the IC50 in test [1] was less than 190 nM; in test [2], 647 nM; in test [3] (setting [5]), less than 190 nM; in test [3] (setting [6]), less than 190 nM; in test [4] (setting [5]) it was greater than 99000 nM; in test [4] (setting [6]) it was 647 nM.
